Source: PubChem BioAssay
KCNK9 block = KCNK9 potassium channel inhibitors, primary screen, HEK293 cells, thallium flux. hit rate 1.2% among 310,000. Potassium channel subfamily K member 9 (Homo sapiens), Q9NPC2. AID 488922, 2010. B-score at 10 µM. FluxOR thallium flux fluorescence; active compounds read low;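 active means ratio B-score over 3 SD below the library mean, with starting fluorescence within 5 SD of its mean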;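 further: negative B-score means less thallium flux so channel inhibition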
KCNQ1 block = inhibitors of human KCNQ1 channel, primary screen, cell-based, thallium flux, high-throughput; B-score at 10 µM; AID 2642, 2010; Potassium voltage-gated channel subfamily KQT member 1 (Homo sapiens), P51787; CHO-K1 KCNQ1, FluxOR thallium flux fluorescence; active compounds read high; hit rate 1.3% among 310,000;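 active means compounds whose thallium flux B-score, printed positive for inhibition, exceeds three library SD while starting fluorescence stays within three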;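 further: channel opened by potassium depolarization with thallium stimulus after 20 min compound exposure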
hERG rescue = hERG rescue from dofetilide block, primary screen, cell-based, CHO-hERG, FluxOR thallium flux, dofetilide IC70; AID 1511, 2009; dofetilide IC70 present; activation (rescue from dofetilide block), less the hit threshold, % at 10 µM; hit rate 0.51% among 310,000;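 active means activation above the mean of controls blocked by dofetilide plus 5 SD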;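 further: thallium influx through hERG after potassium depolarization seen as dye fluorescence rise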
KCC2 mod = KCC2 cotransporter modulators, thallium flux, primary screen, cell-based, HEK293 KCC2, FluoZin-2 fluorescence, MLSMR; Solute carrier family 12 member 5 (Homo sapiens), Q9H2X9; KCC2 cells, thallium flux FluoZin-2 fluorescence; B-score of Tl+ flux slope (higher = more flux/activation; lower = inhibition) at 10 µM; hit rate 2.2% among 190,000; AID 1456, 2008;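 active means thallium flux slope and its plate-corrected score both differing from the plate sample mean at a set confidence after two filtering rounds, in either direction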;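 further: slope of fluorescence scaled to starting intensity during 10 to 20 s after thallium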
KCNQ1 pot = potentiators or activators of KCNQ1 channel, primary screen, cell-based, thallium flux, high-throughput | Potassium voltage-gated channel subfamily KQT member 1 (Homo sapiens), P51787 | CHO-K1 KCNQ1, thallium flux FluxOR fluorescence; active compounds read high | B-score at 10 µM | hit rate 0.35% among 310,000 | AID 2648, 2010;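 active means fluorescence ratio B-score, a plate-corrected score, at least three library SD, with initial intensity B-score within 5 SD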
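assay system = KCNQ1-transfected CHO-K1 cells | medium = assay buffer with matched DMSO | probe or stimulus = depolarizing K+/Tl+ stimulus, K2SO4 and Tl2SO4 each 12.5 mM in 5x stock | dosing = single dose | incubation = dye 90 min, compound 20 min, room temperature | detection = kinetic FluxOR fluorescence, 10 s baseline plus 110 s post-stimulus | evaluation = ratio B score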
KCNK3 inh = human KCNK3 channel inhibitors, primary screen, CHO cells, FluxOR thallium flux, B-score. B-score at 10 µM. hit rate 0.84% among 340,000. FluxOR fluorescence; active compounds read low. AID 602410, 2012;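 active means B-score under library mean minus 4 SD, starting fluorescence ratio at most library mean plus 5 SD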;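 further: more negative B-score means stronger inhibition of thallium flux through KCNK3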
KCNK9 inh conf = KCNK9 potassium channel inhibitors, confirmation, HEK293 cells, thallium flux, duplicate | inhibition, % at 10 µM | FluxOR thallium flux fluorescence | hit rate 43% among 4,900 | AID 492992, 2010 | shares compounds with KCNK9 block;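 active means thallium signal inhibited by more than 5 SD of the compound-free buffer control wells, on both duplicate plates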
Kir2-1 spec = mouse Kir2.1 channel inhibition, confirmation, selectivity assay for KCNK9 modulator project, cell-based, HEK293, thallium flux; shares compounds with KCNK9 block; Kir2.1 cells, FluxOR thallium flux fluorescence; inhibition, % at 10 µM; hit rate 4% among 4,900; AID 492993, 2010;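 active means thallium signal drop more than 5 SD beyond the mean of the no-compound control wells, seen in both duplicate plates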;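 further: signal is fluorescence rise after thallium addition divided by baseline fluorescence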
Target sequence (P35561 whole entry, looked up): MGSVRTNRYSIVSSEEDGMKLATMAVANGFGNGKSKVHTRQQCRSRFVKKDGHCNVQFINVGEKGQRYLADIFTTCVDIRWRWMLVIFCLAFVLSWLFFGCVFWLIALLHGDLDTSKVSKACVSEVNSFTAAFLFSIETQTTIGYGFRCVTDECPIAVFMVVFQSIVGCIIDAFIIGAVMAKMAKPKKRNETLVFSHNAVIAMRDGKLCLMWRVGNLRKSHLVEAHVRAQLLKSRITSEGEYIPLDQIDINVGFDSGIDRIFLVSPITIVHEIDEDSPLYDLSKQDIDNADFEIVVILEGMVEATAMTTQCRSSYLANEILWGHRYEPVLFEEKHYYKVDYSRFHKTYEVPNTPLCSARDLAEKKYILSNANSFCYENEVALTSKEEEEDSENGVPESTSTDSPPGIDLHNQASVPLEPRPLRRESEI
KCNK9 uninduced = thallium flux in non-induced HEK293 cells, confirmation, counter-screen for KCNK9 inhibitor project, cell-based, second counter screen, non-induced KCNK9-HEK293; shares compounds with KCNK9 block; FluxOR thallium flux; inhibition, % at 10 µM; hit rate 40% among 4,900; AID 492997, 2010;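 active means thallium signal drop beyond 5 SD of the untreated control mean, on both duplicate plates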
Of the large screens only hits and unclear results are named; the others gave an inactive call (follow-up assays come after a bar, where shown). Shown are actives, neighbours in structure and some others; about 4.1% of the full set was active somewhere.

COc1ccccc1-c1nc(C#N)c(N2CCN(C(c3ccccc3)c3ccccc3)CC2)o1	none
COc1ccc(-c2[nH]ncc2[C@@H]2C[C@H]3CN(Cc4ccccc4C)C(=O)[C@]34CCCN24)cc1	none | KCNK9 inh conf inactive | Kir2-1 spec inactive | KCNK9 uninduced inactive
Cc1cc(C)c(C#N)c(SCc2cc3c(cc2Cl)OCO3)n1	KCNK9 block -8.5 | KCNK9 inh conf 36% | Kir2-1 spec inactive | KCNK9 uninduced 36%
CC(NC(=O)c1ccccc1F)c1nnc(SCC(=O)Nc2nnc(C3CC3)s2)n1C (stereo not drawn)	none (no result: KCC2 mod)
CCOC(=O)c1[nH]ncc1CN1CCc2ccc(NC(=O)C3CCCO3)cc2C1 (stereo not drawn)	none (no result: KCC2 mod)
O=c1ccc(-c2ccccc2)nn1Cc1ccc(F)cc1Cl	none (no result: KCC2 mod)
O=C(COC(=O)c1ccc(Cl)c(S(=O)(=O)N2CCCCCC2)c1)Nc1ccccc1	none | KCNK9 inh conf inactive | Kir2-1 spec inactive | KCNK9 uninduced inactive
Cc1ccccc1-n1c(=O)c2c(n3cnnc13)-c1ccccc1CC21CCCCC1	none
Fc1ccccc1C1CCN(Cc2nc(COc3ccccc3)no2)C1 (stereo not drawn)	none | KCNK9 inh conf inactive | Kir2-1 spec inactive | KCNK9 uninduced inactive
Cc1ccc(/C=C/C(=O)NCCc2cccc(Cl)c2)o1	none (no result: KCC2 mod)
Cn1c(=O)c2nc(-c3ccc(Cl)cc3Cl)oc2c2ccccc21	KCNK9 block -10.2 | KCNK9 inh conf 27.5% | Kir2-1 spec inactive | KCNK9 uninduced 32.5%
CCCCN(CC)C(=O)CSc1nc2n[nH]c(C)c2c(=N)n1-c1cccc(C)c1	KCNK9 block -9.25 | KCNK9 inh conf 33.5% | Kir2-1 spec inactive | KCNK9 uninduced inactive
CCC(C)(C)n1nnnc1C(c1cccc(C#N)c1)N1CCN(c2cccc(C)c2C)CC1 (stereo not drawn)	KCNK9 block -17.3, KCNK3 inh -9.55 (no result: KCC2 mod) | KCNK9 inh conf 73.5% | Kir2-1 spec inactive | KCNK9 uninduced 38.0%
O=C(COC(=O)c1ccc(S(=O)(=O)C(F)F)cc1)Nc1cccnc1Cl	none (no result: KCC2 mod)
COc1ccc(N=C(c2ccccc2)c2c(C)[nH]n(-c3ccccc3)c2=O)c(OC)c1	KCNQ1 block 6 | KCNK9 inh conf inactive | Kir2-1 spec inactive | KCNK9 uninduced 32.5%
Cc1nn(CCCC(=O)Nc2sc3c(c2C#N)CCC3)c(C)c1[N+](=O)[O-]	none (no result: KCC2 mod)
CSc1nc(N)nc2c1ncn2CC(=O)N[C@H](C)c1cccc2ccccc12	none (no result: KCNK9 block, KCNQ1 block, hERG rescue, KCC2 mod, KCNQ1 pot)
COc1cccc(C=Nc2cc(C(C)C)c(O)cc2C)c1O	none (no result: KCNK9 block, KCNQ1 block, hERG rescue, KCC2 mod, KCNQ1 pot)
CC/C=C(\NC(C)=O)c1ccccc1	none (no result: KCNK9 block, KCNQ1 block, hERG rescue, KCC2 mod, KCNQ1 pot)
CCOC(=O)Cn1c(=NC(=O)CSC(C)=O)sc2ccccc21	KCNK9 block -8.2 | KCNK9 inh conf 48% | Kir2-1 spec inactive | KCNK9 uninduced 40%
CC/C(=N\N=C1\SC(C)C(=O)N1Cc1ccco1)c1ccccc1 (stereo not drawn)	none | KCNK9 inh conf inactive | Kir2-1 spec inactive | KCNK9 uninduced 26.0%
O=C(Cn1cnc2c(nnn2Cc2ccc(Cl)cc2)c1=O)c1ccccc1	none
COc1ccccc1-c1nc(C#N)c(N2CCN(c3cccc(Cl)c3)CC2)o1	KCNK9 block -8.6 (no result: KCC2 mod) | KCNK9 inh conf 48% | Kir2-1 spec inactive | KCNK9 uninduced inactive
CCOC(=O)C1(Cc2ccccc2C#N)CCCCC1=O (stereo not drawn)	none (no result: KCNK9 block, KCNQ1 block, hERG rescue, KCC2 mod, KCNQ1 pot)
CSc1ncccc1C(=O)Nc1cccc(S(=O)(=O)N(C)c2ccccc2)c1	none (no result: KCNK9 block, KCNQ1 block, hERG rescue, KCC2 mod, KCNQ1 pot)
COC(=O)C1=C(C)NC(C)=C(C(=O)OC)C1c1ccc(OC(=O)c2oc3ccccc3c2C)c(OC)c1	KCNK9 block -9.59 | KCNK9 inh conf 62.0% | Kir2-1 spec inactive | KCNK9 uninduced 33.5%
c1ccc(C[n+]2c(-c3ccccc3)csc2Nc2ccccc2)cc1	KCNK9 block -8.7 | KCNK9 inh conf 35% | Kir2-1 spec inactive | KCNK9 uninduced 32%
CC(C)c1ccc2[nH]c(O)c(N=NC(=O)c3cccc(S(=O)(=O)Nc4ccccc4Cl)c3)c2c1	none
C=C(C(=O)c1ccccc1)C(CC(=O)c1ccccc1)c1ccccc1 (stereo not drawn)	KCNK9 block -13.1 | KCNK9 inh conf 45.0% | Kir2-1 spec inactive | KCNK9 uninduced 44.5%
COc1ccccc1NC(=O)CSc1nccc(-c2ccco2)n1	none (no result: KCNK9 block, KCNQ1 block, hERG rescue, KCC2 mod, KCNQ1 pot)
Cn1cccc1-c1nc2ccc(NC(=O)c3ccc([N+](=O)[O-])cc3)cc2[nH]1	none
O=C1CC(Cc2ccc(Br)cc2)C(=O)N1c1ccccc1 (stereo not drawn)	none (no result: KCC2 mod)
COc1cccc(CC(=O)OCC(=O)N(C)CC(=O)Nc2ccc(F)cc2)c1	none (no result: KCC2 mod)
CC(C)c1ccc([N+](=O)[O-])cc1S(=O)(=O)N1CCN(C)CC1	none (no result: KCC2 mod)
O=C(O)/C(=C\c1ccc(C(F)(F)F)cc1)c1ccc(S(=O)(=O)N2CCCC2)s1	none (no result: KCNK9 block, KCNQ1 block, hERG rescue, KCC2 mod, KCNQ1 pot)
c1ccc(COC2CCCN(Cc3nc(Cc4ccccc4)no3)C2)cc1 (stereo not drawn)	none | KCNK9 inh conf inactive | Kir2-1 spec inactive | KCNK9 uninduced inactive
Cc1nn(-c2ccccc2)c(C)c1NC(=O)COC(=O)c1cccc(OC(F)F)c1	none (no result: KCC2 mod)
Cc1c(C(=O)Nc2ccccc2)c2ccc(C(F)(F)F)cc2n1O	none (no result: KCC2 mod)
COc1cc(C2Nc3ccc4ccccc4c3C3=C2C(=O)CC(C)(C)C3)ccc1OC(C)C(=O)O (stereo not drawn)	none (no result: KCC2 mod)
